Source: ChEMBL document CHEMBL2390869, “Evolution of novel tricyclic CRTh2 receptor antagonists from a (E)-2-cyano-3-(1H-indol-3-yl)acrylamide scaffold” (Bioorg Med Chem Lett, 2013)
≈ marks a conversion by molar mass, not a printed value.

Legend:
[1] = Oral bioavailability in Wistar rat at 10 mg/kg; assay type: ADME, organism-based; conditions: in vivo
Procedure, shortened: (§1)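 Single doses given to three male Wistar rats per route: 10 mg/kg orally and 1 mg/kg intravenously, as a solution in 20% propyleneglycol/80% buffer. Plasma PK parameters were derived. CL, terminal T1/2 and Vss come from the intravenous arm. AUC0–last comes from the oral arm.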

[2] = Clearance in Wistar rat at 10 mg/kg, po and 1 mg/kg, iv; assay type: ADME, organism-based; conditions: in vivo; procedure, shortened: as §1
[3] = Cmax in Wistar rat at 10 mg/kg, po and 1 mg/kg, iv; assay type: ADME, organism-based; conditions: in vivo; procedure, shortened: as §1
[4] = biological target: T1, Prostaglandin E2 receptor EP1 subtype (Homo sapiens, UniProt P34995); assay: Antagonist activity at human EP1 receptor assessed as inhibition of PGE2-induced Ca2+ mobilization by FLIPR assay; assay type: functional
T1 sequence (P34995 whole entry): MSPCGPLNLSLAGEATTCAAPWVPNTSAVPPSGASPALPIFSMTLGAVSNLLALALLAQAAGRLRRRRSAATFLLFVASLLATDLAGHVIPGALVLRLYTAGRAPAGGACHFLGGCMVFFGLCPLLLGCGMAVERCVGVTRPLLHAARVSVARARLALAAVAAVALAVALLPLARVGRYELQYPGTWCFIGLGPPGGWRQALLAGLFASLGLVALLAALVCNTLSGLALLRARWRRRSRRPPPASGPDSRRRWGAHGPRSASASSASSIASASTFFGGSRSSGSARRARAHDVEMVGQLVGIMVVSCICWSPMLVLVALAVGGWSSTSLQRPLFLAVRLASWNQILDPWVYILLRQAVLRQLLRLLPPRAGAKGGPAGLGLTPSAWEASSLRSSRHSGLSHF
Procedure, shortened: (§2)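 Antagonism measured as inhibition of agonist-induced Ca2+ mobilization by FLIPR: PGE2 as agonist for human EP1 and EP3, U46619 as agonist for human TP. Values are IC50.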

[5] = Solubility of the compound in buffer at pH 4; assay type: physicochemical
Procedure, shortened: (§3)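 Solubility measured in buffered aqueous solution at pH 4 and pH 7, and in water, where the final pH of the aqueous solution was 4.6.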

[6] = biological target: Prostaglandin E2 receptor EP2 subtype (Homo sapiens, UniProt P43116); assay: Inhibition of PGE2 binding to human EP2 receptor
Prostaglandin E2 receptor EP2 subtype, sequence (P43116 whole entry): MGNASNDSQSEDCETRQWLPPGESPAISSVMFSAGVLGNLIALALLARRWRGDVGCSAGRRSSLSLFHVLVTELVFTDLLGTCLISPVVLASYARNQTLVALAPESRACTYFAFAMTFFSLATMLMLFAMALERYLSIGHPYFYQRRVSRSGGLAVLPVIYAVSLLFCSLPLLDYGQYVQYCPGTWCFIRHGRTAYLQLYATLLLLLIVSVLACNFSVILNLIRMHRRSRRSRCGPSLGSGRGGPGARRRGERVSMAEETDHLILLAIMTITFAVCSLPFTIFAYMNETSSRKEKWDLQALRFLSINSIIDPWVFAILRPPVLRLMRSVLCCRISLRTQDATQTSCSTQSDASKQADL

[7] = Metabolic stability in rat plasma assessed as compound remaining after 4 hrs; assay type: ADME, cell-free; conditions: read-out: Stability
Procedure, shortened: (§4)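 Compound incubated in rat and human plasma for up to 4 h. Unchanged parent quantified by LC–MS, reported as % parent remaining at 4 h plus elimination half-life.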

[8] = biological target: T2, Prostaglandin E2 receptor EP3 subtype (Homo sapiens, UniProt P43115); assay: Antagonist activity at human EP3 receptor assessed as inhibition of PGE2-induced Ca2+ mobilization by FLIPR assay; assay type: functional; procedure, shortened: as §2
T2 sequence (P43115 whole entry): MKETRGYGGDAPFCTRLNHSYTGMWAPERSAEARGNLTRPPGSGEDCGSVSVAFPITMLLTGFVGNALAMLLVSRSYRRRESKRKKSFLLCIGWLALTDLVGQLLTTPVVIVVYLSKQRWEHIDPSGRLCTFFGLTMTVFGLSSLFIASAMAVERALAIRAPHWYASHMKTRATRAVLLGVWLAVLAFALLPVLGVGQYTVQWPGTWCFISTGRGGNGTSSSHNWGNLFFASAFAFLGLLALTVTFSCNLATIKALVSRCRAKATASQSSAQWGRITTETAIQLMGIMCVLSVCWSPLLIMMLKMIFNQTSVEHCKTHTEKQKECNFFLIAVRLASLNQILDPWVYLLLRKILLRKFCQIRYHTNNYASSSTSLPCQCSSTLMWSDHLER

[9] = biological target: T3, Prostaglandin D2 receptor 2 (Homo sapiens, UniProt Q9Y5Y4); assay: Displacement of [3H]PGD2 from human CRTh2 receptor
T3 sequence (Q9Y5Y4 whole entry): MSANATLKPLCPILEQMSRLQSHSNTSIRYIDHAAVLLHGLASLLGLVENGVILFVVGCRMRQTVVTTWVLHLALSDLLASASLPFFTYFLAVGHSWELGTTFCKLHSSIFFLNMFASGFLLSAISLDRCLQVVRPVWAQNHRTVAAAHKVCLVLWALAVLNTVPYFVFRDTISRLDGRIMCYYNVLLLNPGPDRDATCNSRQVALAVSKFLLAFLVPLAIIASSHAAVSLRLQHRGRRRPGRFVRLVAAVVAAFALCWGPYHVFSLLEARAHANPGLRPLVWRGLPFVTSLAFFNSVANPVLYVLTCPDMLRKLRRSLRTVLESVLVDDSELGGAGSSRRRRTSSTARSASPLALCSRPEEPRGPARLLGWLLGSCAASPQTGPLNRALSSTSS
Procedure, shortened: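 Human CRTh2 binding assay run in assay buffer. IC50 reported as the mean of at least three experiments.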

Thromboxane A2 receptor = biological target: T4, Thromboxane A2 receptor (Homo sapiens, UniProt P21731); assay: Antagonist activity at human TP2 receptor assessed as inhibition of U46619-induced Ca2+ mobilization by FLIPR assay; assay type: functional; procedure, shortened: as §2
T4 sequence (P21731 whole entry): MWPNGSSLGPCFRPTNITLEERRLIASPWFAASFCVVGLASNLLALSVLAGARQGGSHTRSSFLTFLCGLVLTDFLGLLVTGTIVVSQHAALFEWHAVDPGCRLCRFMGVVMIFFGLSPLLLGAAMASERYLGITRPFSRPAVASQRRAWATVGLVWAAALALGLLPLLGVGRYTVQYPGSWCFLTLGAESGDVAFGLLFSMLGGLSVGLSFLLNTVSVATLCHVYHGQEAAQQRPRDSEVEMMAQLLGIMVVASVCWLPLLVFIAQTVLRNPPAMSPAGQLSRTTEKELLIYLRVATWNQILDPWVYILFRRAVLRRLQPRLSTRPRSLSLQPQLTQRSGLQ

[10] = biological target: T5, Prostaglandin D2 receptor (Homo sapiens, UniProt Q13258); assay: Inhibition of PGD2 binding to human DP1 receptor
T5 sequence (Q13258 whole entry): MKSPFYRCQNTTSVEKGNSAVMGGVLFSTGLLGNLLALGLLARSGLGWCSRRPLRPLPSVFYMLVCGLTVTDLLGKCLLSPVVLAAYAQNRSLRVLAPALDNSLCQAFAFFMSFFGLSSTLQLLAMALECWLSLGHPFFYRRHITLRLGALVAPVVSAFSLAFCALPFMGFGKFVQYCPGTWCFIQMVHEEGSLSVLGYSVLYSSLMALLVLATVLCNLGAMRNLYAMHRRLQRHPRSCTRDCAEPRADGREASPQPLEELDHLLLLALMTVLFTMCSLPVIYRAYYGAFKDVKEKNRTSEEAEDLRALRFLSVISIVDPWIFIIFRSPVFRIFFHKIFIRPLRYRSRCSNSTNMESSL

[11] = biological target: Prostaglandin E2 receptor EP4 subtype (Homo sapiens, UniProt P35408); assay: Inhibition of PGE2 binding to human EP4 receptor
Prostaglandin E2 receptor EP4 subtype, sequence (P35408 whole entry): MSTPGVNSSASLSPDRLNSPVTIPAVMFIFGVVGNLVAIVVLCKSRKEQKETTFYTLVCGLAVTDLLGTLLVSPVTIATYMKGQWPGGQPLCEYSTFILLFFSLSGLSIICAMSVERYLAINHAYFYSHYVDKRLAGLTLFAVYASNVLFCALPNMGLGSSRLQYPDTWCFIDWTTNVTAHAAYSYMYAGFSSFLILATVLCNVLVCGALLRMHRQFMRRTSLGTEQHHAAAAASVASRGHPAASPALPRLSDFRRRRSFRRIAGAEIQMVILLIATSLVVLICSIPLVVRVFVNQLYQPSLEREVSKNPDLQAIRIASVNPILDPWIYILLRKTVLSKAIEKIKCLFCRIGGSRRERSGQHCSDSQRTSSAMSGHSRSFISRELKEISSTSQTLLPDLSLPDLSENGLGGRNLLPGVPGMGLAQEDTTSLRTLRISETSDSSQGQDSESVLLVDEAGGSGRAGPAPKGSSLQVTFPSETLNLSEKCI

[12] = Metabolic stability in human plasma assessed as compound remaining after 4 hrs; assay type: ADME, cell-free; conditions: read-out: Stability; procedure, shortened: as §4
[13] = Aqueous solubility of the compound in water at pH 4.6; assay type: physicochemical; procedure, shortened: as §3
Cytochrome P450 2D6 = Cytochrome P450 2D6 (Homo sapiens, UniProt P10635); assay: Inhibition of CYP2D6 (unknown origin); assay type: ADME
Cytochrome P450 2D6, sequence (P10635 whole entry): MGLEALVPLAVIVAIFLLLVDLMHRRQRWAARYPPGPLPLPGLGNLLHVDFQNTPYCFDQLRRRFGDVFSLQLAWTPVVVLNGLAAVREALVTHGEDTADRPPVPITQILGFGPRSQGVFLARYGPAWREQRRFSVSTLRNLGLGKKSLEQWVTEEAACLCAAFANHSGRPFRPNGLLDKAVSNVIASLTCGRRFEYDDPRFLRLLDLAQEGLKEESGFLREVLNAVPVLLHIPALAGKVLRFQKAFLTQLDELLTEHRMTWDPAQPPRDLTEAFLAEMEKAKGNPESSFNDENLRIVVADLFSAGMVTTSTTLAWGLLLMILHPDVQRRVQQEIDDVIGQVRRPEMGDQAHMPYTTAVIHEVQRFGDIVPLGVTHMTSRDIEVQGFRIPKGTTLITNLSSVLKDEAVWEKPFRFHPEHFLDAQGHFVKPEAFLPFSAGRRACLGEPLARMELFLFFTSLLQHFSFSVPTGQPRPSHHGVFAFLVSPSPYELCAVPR

Cytochrome P450 3A4 = Cytochrome P450 3A4 (Homo sapiens, UniProt P08684); assay: Inhibition of CYP3A4 (unknown origin); assay type: ADME
Cytochrome P450 3A4, sequence (P08684 whole entry): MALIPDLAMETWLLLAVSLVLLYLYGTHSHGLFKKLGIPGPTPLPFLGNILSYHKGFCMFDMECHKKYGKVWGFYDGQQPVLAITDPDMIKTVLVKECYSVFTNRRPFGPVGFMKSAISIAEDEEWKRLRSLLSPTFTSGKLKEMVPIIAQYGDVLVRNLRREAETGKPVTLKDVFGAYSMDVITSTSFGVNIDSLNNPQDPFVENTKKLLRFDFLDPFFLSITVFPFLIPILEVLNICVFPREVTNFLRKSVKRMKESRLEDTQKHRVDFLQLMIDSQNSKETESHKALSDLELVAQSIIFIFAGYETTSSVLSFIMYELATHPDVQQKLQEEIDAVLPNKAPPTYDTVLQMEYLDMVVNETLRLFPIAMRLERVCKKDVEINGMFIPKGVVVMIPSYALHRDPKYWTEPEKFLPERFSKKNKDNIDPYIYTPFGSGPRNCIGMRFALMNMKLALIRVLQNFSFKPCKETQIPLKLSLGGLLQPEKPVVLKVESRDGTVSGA

[14] = biological target: T3, Prostaglandin D2 receptor 2; assay: Antagonist activity at PGD2-induced human CRTh2 receptor activation expressed in HEK293 cells assessed as intracellular Ca2+ liberation by FLIPR assay; assay type: functional, cell-based
Procedure, shortened: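 HEK-293 cells stably expressing human CRTh2 were stimulated with PGD2. Antagonism of intracellular Ca2+ liberation was read by FLIPR. IC50 is the mean of at least three experiments.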

[15] = Terminal half life in Wistar rat at 10 mg/kg, po and 1 mg/kg, iv; assay type: ADME, organism-based; conditions: in vivo, read-out: beta t1/2 (converted); procedure, shortened: as §1
[16] = Stability in simulated gastric fluid after 1hr by LC/MS analysis; assay type: physicochemical; conditions: read-out: Stability
Procedure, shortened: (§5)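 Compound incubated in simulated gastric fluid for 1 h or simulated intestinal fluid for 4 h. Unchanged parent recovered and measured by LC–MS, expressed as % parent.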

[17] = AUC (0 to last) in Wistar rat at 10 mg/kg, po; assay type: ADME, organism-based; parameters: time 0 - last, dose 10 mg/kg, route oral; conditions: plasma; procedure, shortened: as §1
Cytochrome P450 2C9 = Cytochrome P450 2C9 (Homo sapiens, UniProt P11712); assay: Inhibition of CYP2C9 (unknown origin); assay type: ADME
Cytochrome P450 2C9, sequence (P11712 whole entry): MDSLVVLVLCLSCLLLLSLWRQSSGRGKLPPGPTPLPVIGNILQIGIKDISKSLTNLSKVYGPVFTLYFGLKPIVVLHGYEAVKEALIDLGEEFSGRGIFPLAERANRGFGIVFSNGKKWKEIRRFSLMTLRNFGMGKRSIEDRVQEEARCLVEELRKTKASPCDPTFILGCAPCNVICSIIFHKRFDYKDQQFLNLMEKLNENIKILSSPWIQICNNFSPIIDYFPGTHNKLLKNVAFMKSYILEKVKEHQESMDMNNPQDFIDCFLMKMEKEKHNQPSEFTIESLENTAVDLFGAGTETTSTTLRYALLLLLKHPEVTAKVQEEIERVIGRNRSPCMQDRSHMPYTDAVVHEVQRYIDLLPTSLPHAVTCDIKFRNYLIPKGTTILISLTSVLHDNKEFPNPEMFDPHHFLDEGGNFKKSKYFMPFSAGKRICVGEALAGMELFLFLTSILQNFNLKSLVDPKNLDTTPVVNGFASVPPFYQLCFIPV

[18] = Volume of distribution at steady state in Wistar rat at 10 mg/kg, po and 1 mg/kg, iv; assay type: ADME, organism-based; conditions: in vivo, read-out: Vdss; procedure, shortened: as §1
[19] = Solubility of the compound in buffer at pH 7; assay type: physicochemical; procedure, shortened: as §3
[20] = Stability in simulated intestinal fluid after 4 hrs by LC/MS analysis; assay type: physicochemical; conditions: read-out: Stability; procedure, shortened: as §5
[21] = biological target: T3, Prostaglandin D2 receptor 2; assay: Displacement of [3H]PGD2 from human CRTh2 receptor in presence of human serum albumin
Procedure, shortened: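 Human CRTh2 binding assay run with 0.5% human serum albumin added to the assay buffer to mimic binding to blood proteins. IC50 is reported as the mean of at least three experiments.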

[22] = Half life in human plasma; assay type: ADME, cell-free; procedure, shortened: as §4
[23] = Intrinsic clearance in rat liver microsomes assessed per mg of protein; assay type: ADME, Microsome; conditions: read-out: CLH
Procedure, shortened: (§6)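 Intrinsic clearance determined in human and rat liver microsomes (per mg protein) and in rat hepatocytes (per 10⁶ cells).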

[24] = Half life in rat plasma; assay type: ADME, cell-free; procedure, shortened: as §4
[25] = Intrinsic clearance in rat hepatocytes measured per 10^6 cells; assay type: ADME, cell-based, Hepatocyte; conditions: read-out: CLH; procedure, shortened: as §6
[26] = Intrinsic clearance in human liver microsomes assessed per mg of protein; assay type: ADME, Microsome; conditions: read-out: CLH; procedure, shortened: as §6
[27] = Lipophilicity, log D of the compound at pH 7.4; assay type: physicochemical; conditions: buffer

Q: Which bioavailability [1] does the source give for `O=C(O)Cn1c2c(c3ccccc31)CN(C(=O)c1ccccc1)CC2` here?
A: 14%

Q: What about the clearance [2] of the same compound?
A: 4.6 mL/min/kg

Q: And the Cmax [3]?
A: 600 ng/mL

Q: And the IC50 [4]?
A: > 10 µM

Q: What about the solubility [5] of the same compound?
A: 515 µg/mL (≈ 1540 µM)

Q: And the IC50 [6]?
A: > 10 µM

Q: What about the remaining at 4 h [7] of the same compound?
A: 90%

Q: What about the IC50 [8] of the same compound?
A: > 10 µM

Q: And the IC50 [9]?
A: 0.017 µM

Q: And the IC50 (Thromboxane A2 receptor)?
A: > 25 µM

Q: And the IC50 [10]?
A: > 10 µM

Q: And the IC50 [11]?
A: > 10 µM

Q: What about the remaining at 4 h [12] of the same compound?
A: 90%

Q: What about the solubility [13] of the same compound?
A: 64 µg/mL (≈ 191 µM)

Q: What about the IC50 (Cytochrome P450 2D6) of the same compound?
A: > 50 µM

Q: What about the IC50 (Cytochrome P450 3A4) of the same compound?
A: > 50 µM

Q: And the IC50 [14]?
A: 0.17 µM

Q: What about the half-life [15] of the same compound?
A: 2.3 h

Q: What about the remaining at 1 h [16] of the same compound?
A: 100%

Q: What about the AUC(0-t) [17] of the same compound?
A: 6300 ng·h/mL

Q: And the IC50 (Cytochrome P450 2C9)?
A: > 15 µM

Q: What about the Vd [18] of the same compound?
A: 0.5 L/kg

Q: What about the solubility [19] of the same compound?
A: 810 µg/mL (≈ 2420 µM)

Q: And the remaining at 4 h [20]?
A: 100%

Q: And the IC50 [21]?
A: 0.015 µM

Q: What does the source list for `N#C/C(=C\c1cn(CC(=O)O)c2ccccc12)C(=O)N1CCCc2ccccc21`?
A: bioavailability [1]: 18%; clearance [2]: 14 mL/min/kg; Cmax [3]: 213 ng/mL; IC50 [4]: > 10 µM; solubility [5]: 7 µg/mL (≈ 18.2 µM); IC50 [6]: > 10 µM; remaining at 4 h [7]: 90%; half-life [22]: > 4 h; IC50 [8]: > 10 µM; microsomal CLint [23]: 32 µL/min/mg; IC50 [9]: 0.014 µM; IC50 (Thromboxane A2 receptor): > 25 µM; half-life [24]: > 4 h; IC50 [10]: 8.2 µM; IC50 [11]: > 10 µM; remaining at 4 h [12]: 95%; solubility [13]: 17 µg/mL (≈ 44.1 µM); IC50 (Cytochrome P450 2D6): > 10 µM; IC50 (Cytochrome P450 3A4): > 10 µM; half-life [15]: 1 h; remaining at 1 h [16]: 93%; AUC(0-t) [17]: 2200 ng·h/mL; hepatocyte CLint [25]: 11 µL/min/1e6 cells; microsomal CLint [26]: 6 µL/min/mg; IC50 (Cytochrome P450 2C9): > 10 µM; logD [27]: -0.4; Vd [18]: 0.7 L/kg; solubility [19]: 670 µg/mL (≈ 1740 µM); remaining at 4 h [20]: 68%; IC50 [21]: 0.01 µM
